Rows were chosen to be rich in hits. Some 4.5% of all compounds tested hit in one or more screens of this group.
M18AAP inhibitor: blocks P. falciparum M18 aspartyl aminopeptidase | recombinant PfM18AAP, H-Glu-NHMec fluorogenic cleavage | actives 1.2% (n = 290,000) | inhibition, % at 7.35 µM;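 active means inhibition above the campaign mean inhibition over all tested compounds plus 3 SD, cut at about 28% in these data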
CHOP inhibitor: CHOP inhibition in unfolded protein response; CHO-K1 CHOP-promoter luciferase, tunicamycin-induced, 15-18 h; inhibition, % at 10 µM; actives 3.8% (n = 220,000);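 active means compounds that reduced the stress-induced luciferase reporter signal by more than about 70% of percent inhibition, limit read from the data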
p97 ATPase inh: human p97 ATPase inhibition. P55072. recombinant p97 ATPase, Kinase-Glo ATP luminescence, 3 h. inhibition, % at 8 µM. actives 0.42% (n = 220,000). AID 1481; in the data active means inhibition above about 15%
Target sequence (P55072 whole entry, looked up): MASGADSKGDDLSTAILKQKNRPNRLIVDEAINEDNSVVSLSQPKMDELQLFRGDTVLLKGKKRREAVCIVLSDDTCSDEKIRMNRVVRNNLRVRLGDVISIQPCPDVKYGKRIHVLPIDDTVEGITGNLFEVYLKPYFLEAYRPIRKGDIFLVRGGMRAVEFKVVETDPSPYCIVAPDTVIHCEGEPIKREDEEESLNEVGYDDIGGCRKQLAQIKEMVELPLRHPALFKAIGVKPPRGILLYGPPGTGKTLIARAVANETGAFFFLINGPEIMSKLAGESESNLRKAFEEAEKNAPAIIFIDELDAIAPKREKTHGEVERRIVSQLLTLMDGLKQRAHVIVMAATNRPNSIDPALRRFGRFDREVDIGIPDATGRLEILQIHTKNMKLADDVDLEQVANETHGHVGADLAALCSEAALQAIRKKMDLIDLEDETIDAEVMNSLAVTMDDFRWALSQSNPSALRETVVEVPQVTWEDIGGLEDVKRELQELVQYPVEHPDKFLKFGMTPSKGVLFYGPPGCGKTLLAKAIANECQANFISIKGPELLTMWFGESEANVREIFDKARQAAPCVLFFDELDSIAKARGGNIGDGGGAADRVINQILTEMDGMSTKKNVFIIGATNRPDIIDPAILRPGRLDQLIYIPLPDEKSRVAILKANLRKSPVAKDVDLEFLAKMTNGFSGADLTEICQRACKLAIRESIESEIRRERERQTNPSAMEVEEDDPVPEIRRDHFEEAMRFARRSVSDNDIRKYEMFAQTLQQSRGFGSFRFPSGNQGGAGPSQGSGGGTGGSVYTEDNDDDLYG
UPR CHOP act: activators of apoptotic arm of unfolded protein response (CHOP) | CHO-CHOP luciferase reporter, UPR activation, luminescence; percent of tunicamycin response over DMSO baseline | activation, % at 10 µM | actives 0.34% (n = 330,000);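 active means at 10 µM dose, activation of 40% or more, normalized to positive control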
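System: CHO-CHOP luciferase reporter cell line; amount: 500 cells/well; buffer or medium: F12 medium containing 10% fetal bovine serum; incubation: 6 h compound exposure at 37 °C after overnight seeding; measured by: luciferase luminescence after 10 min with Steady-Glo reagent; evaluation: % reporter activation, DMSO baseline versus tunicamycin full activation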
XBP1 UPR activ: activators of adaptive arm of unfolded protein response (XBP1). AID 463104. actives 0.33% (n = 330,000). activation, % at 20 µM. CHO-XBP1 luciferase reporter, IRE1-XBP1 UPR activation, luminescence; percent of tunicamycin response, DMSO as zero;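 active means versus positive control, 20 µM dose yields 30% or more activation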
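Material – CHO cell line with stable XBP1 luciferase reporter · Buffer or medium – F12 plus 10% FBS · Compound – single point, 20 µM final compound, 1% DMSO · Schedule – 16-18 h cell attachment at 37 °C, then 6 h compound exposure · Signal – Steady-Glo luminescence read · Benchmarks – high control tunicamycin 10 µg/mL final, low control DMSO vehicle only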
NS3 helicase inh: blocks Hepatitis C virus NS3 helicase unwinding; actives 0.56% (n = 290,000); inhibition, % at 10.9 µM; NS3 helicase DNA unwinding, Cy5 molecular beacon fluorescence;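 active means inhibition above the mean of all tested compounds plus 3 SD, set per campaign, cut at about 35% in these data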
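Assay system – hepatitis C virus NS3 helicase domain fragment enzyme · Buffer or medium – MOPS pH 6.5, MgCl2, DTT, Tween20, BSA · Reagent – Cy5/quencher beacon DNA duplex and ATP to start · Compound – single 10.9 µM dose · Timing – 1 h at 25 °C · Technique – Cy5 beacon fluorescence read at start and 1 h · Measure – % inhibition of unwinding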
Large screens that a line does not name were inactive.

Clc1ccc(-c2nnc(-c3ccccc3)nc2-c2c[nH]c3ccccc23)cc1	CHOP inhibitor 85
Cc1ccccc1NCc1ccccc1O	none
Cc1ccc(S(=O)(=O)n2[nH]c(=O)c(CCO)c2C)cc1	none
COc1ccc(CC2S/C(=N/N=C/c3ccccc3O)NC2=O)cc1 (stereo unspecified)	CHOP inhibitor 70.1
Cc1cccc2sc(N(CCN(C)C)C(=O)c3cc(Cl)sc3Cl)nc12	CHOP inhibitor 72
O=C(/C=C/c1ccccc1)NCCSc1ccc(Cl)cc1	CHOP inhibitor 77
C=CCNc1nc2c(c(=O)[nH]c(=O)n2C)n1CCOc1ccccc1	none (no result: CHOP inhibitor, p97 ATPase inh)
O=C(CSc1cccc[n+]1[O-])Nc1ccccc1Oc1ccccc1	UPR CHOP act 108
CN(C(=O)CSc1nc(N)cc(N)n1)C1CCS(=O)(=O)C1 (stereo unspecified)	none (no result: CHOP inhibitor, p97 ATPase inh)
COc1ccc(N(C(=O)CCl)C(C(=O)NCCc2ccccc2)c2cccs2)cc1 (stereo unspecified)	CHOP inhibitor 93 (no result: UPR CHOP act, XBP1 UPR activ)
Cc1ccc(C(=O)c2ccc([N+](=O)[O-])cc2)cc1	none
CCc1ccc(OCC(=O)Nc2cccc3c2CCCC3)cc1	CHOP inhibitor 79
COc1ccccc1C(=O)Oc1ccc(C(C)(C)C)cc1	CHOP inhibitor 74.9
S=C(NCCc1ccccc1)N/N=C/c1cccc(Cl)c1Cl	none
NS(=O)(=O)c1ccc(NCc2cc(Cl)ccc2OCc2ccccc2F)cc1	CHOP inhibitor 70
C[C@H](NC(=O)Nc1ccccc1F)C(=O)O	none
CC(OC(=O)CCCNC(=O)c1ccc(Cl)cc1)C(=O)N(C)Cc1ccccc1 (stereo unspecified)	none (no result: CHOP inhibitor, p97 ATPase inh)
O=C(CNC(=O)c1ccco1)NCC(=O)OCC(=O)c1ccc(Cl)c([N+](=O)[O-])c1	none (no result: CHOP inhibitor, p97 ATPase inh)
Cc1cc(C)c(OCC(=O)N(Cc2ccccc2)C2CCS(=O)(=O)C2)c(C)c1 (stereo unspecified)	none (no result: CHOP inhibitor, p97 ATPase inh)
CCC12CN3CCN(CC(C3)/C1=N\NC(=O)c1ccc(F)cc1)C2	none
Cc1no[n+]([O-])c1COc1cccc(/C=N/Nc2nncn2N)c1	M18AAP inhibitor 28
CCOC(=O)c1ccc(NC(=O)c2nc[nH]c2C(=O)N[C@H](C)c2ccccc2)cc1	CHOP inhibitor 70 (no result: M18AAP inhibitor, p97 ATPase inh, NS3 helicase inh)
O=C(NCCC(=O)N1CCN(c2ccccn2)CC1)c1ccc([N+](=O)[O-])cc1	none (no result: M18AAP inhibitor, CHOP inhibitor, p97 ATPase inh, NS3 helicase inh)
Cc1ccc2nc(-c3cccc(N)c3)[nH]c2c1	none (no result: CHOP inhibitor)
O=C(COc1ccc2ccccc2c1)Nc1nc2ccccc2[nH]1	CHOP inhibitor 78
COc1cc(NC(=O)CSc2nc3[nH]c(=O)cc(O)c3s2)cc(OC)c1OC	none (no result: M18AAP inhibitor, CHOP inhibitor, p97 ATPase inh, NS3 helicase inh)
COc1ccc(S(=O)(=O)NCC2CCCN(C(=O)CSC)C2)cc1 (stereo unspecified)	none (no result: CHOP inhibitor, p97 ATPase inh)
COc1ccccc1NC(=O)C(=O)NCCC1CCCCN1S(=O)(=O)c1cccs1 (stereo unspecified)	none (no result: M18AAP inhibitor, CHOP inhibitor, p97 ATPase inh, NS3 helicase inh)
Cc1ccc(C)c(N2CCN(C(=O)c3ccc(NS(=O)(=O)c4c(C)noc4C)cc3)CC2)c1	CHOP inhibitor 71.8
CCC(=O)N1CCN(c2ccccc2NC(=O)COc2cc(C)ccc2C(C)C)CC1	CHOP inhibitor 77.1
CCOC(=O)c1sc2nc(N3CCOCC3)c3c(c2c1N)CC(C)(C)N(C)C3	none
COc1ccc(OCC(=O)Nc2nnc(S(=O)(=O)N3CCCCCC3)s2)cc1	none (no result: CHOP inhibitor, p97 ATPase inh)
COc1ccc(CN2CCN(c3ccccc3OC)CC2)c(OC)c1	none (no result: CHOP inhibitor, p97 ATPase inh)
Cc1noc(C)c1NC(=O)N(C)C[C@H]1Oc2ccc(NC(=O)c3ccncc3)cc2C(=O)N([C@H](C)CO)C[C@@H]1C	none (no result: M18AAP inhibitor, CHOP inhibitor, p97 ATPase inh, NS3 helicase inh)
COc1ccc(CCNc2cc(N3CCN(C(=O)c4ccc(C)cc4)CC3)ccc2[N+](=O)[O-])cc1OC	CHOP inhibitor 79
COc1ccccc1NCCC(=O)OCC(=O)Nc1cc([N+](=O)[O-])ccc1F	none (no result: M18AAP inhibitor, CHOP inhibitor, p97 ATPase inh, NS3 helicase inh)
CC(=O)Nc1ccc(N2CCCCC2)c(C(=O)Nc2cccc(C)c2)c1	none
Cc1nc2c(cnn2-c2ccccc2Cl)c(=O)n1-c1ccc(N2CCC(C)CC2)cc1	CHOP inhibitor 76.8
Cc1cc(Cl)ccc1Oc1nc(-c2ccccc2)ncc1S(C)(=O)=O	CHOP inhibitor 79
O=C(CN(c1ccc(F)cc1)S(=O)(=O)c1ccccc1)N1CCOCC1	none (no result: CHOP inhibitor, p97 ATPase inh)
Cc1nn(C)c(C)c1NC(=O)c1cc2nc(-c3ccco3)cc(C(F)(F)F)n2n1	none
